Experimental data: ChEMBL document CHEMBL4130383, “Hydroxy-substituted trans-cinnamoyl derivatives as multifunctional tools in the context of Alzheimer's disease” (Eur J Med Chem, 2017)
Calls of active or inactive are those of the source. No cut-off for these calls is given here.

Experiments:
[1] = target: T1, Glycogen synthase kinase-3 beta (Homo sapiens, UniProt P49841); test: Inhibition of GSK3beta (unknown origin) at 50 uM using GSM substrate after 30 mins by Kinase-Glo reagent based luminescence assay relative to control
In short: (§1)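 Buffer: 50 mM HEPES, 1 mM EDTA, 1 mM EGTA, 15 mM Mg acetate, pH 7.5. Enzyme 20 ng per well, GSM substrate 25 μM, ATP 1 μM, DMSO ≤1%. Incubated 30 min at 30 °C, then stopped with Kinase-Glo; luminescence read after 10 min. Activity normalised between no-inhibitor and […] total-inhibition controls. Single-point screen at 50 μM; IC50 by linear regression. Mean of two experiments, each in duplicate.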
Target sequence in this assay (P49841 whole entry, looked up): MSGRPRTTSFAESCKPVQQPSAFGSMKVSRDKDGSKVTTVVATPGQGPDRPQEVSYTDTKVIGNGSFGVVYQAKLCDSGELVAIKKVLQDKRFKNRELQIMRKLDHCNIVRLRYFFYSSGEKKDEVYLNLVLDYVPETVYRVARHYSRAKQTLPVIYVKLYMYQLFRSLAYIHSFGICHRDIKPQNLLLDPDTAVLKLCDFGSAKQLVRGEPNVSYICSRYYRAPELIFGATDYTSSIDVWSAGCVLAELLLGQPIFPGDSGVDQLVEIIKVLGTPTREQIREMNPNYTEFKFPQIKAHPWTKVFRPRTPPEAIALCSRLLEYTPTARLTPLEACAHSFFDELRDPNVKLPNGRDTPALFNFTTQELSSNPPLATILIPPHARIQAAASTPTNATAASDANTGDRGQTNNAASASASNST

[2] = target: T2, Amyloid-beta precursor protein (Homo sapiens, UniProt P05067); test: Inhibition of self-induced amyloid beta (1 to 42) (unknown origin) aggregation at 50 uM by thioflavin T-based fluorometric assay relative to control
T2 sequence (P05067 whole entry): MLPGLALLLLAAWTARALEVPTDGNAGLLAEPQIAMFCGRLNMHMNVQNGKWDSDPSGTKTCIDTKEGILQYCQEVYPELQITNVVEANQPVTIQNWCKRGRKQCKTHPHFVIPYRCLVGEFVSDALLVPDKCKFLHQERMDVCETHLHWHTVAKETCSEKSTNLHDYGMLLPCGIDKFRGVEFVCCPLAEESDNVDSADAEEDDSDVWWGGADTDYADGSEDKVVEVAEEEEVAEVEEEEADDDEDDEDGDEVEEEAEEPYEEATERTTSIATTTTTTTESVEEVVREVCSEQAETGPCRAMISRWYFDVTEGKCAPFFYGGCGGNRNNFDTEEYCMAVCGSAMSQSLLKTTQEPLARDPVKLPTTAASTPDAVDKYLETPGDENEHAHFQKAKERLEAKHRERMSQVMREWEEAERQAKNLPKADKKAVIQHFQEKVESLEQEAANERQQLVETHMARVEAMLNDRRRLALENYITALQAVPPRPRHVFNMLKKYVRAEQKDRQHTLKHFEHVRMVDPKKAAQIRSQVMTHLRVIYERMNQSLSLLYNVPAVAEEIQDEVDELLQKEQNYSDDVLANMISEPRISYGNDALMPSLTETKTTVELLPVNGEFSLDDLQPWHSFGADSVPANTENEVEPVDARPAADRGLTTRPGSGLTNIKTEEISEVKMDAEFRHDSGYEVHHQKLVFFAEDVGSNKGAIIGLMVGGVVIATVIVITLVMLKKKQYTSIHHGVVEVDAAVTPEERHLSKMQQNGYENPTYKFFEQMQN
In short: (§2)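 HFIP-pretreated Aβ42 stock at 500 μM in CH3CN/0.3 mM Na2CO3/250 mM NaOH, diluted to 50 μM in 10 mM phosphate buffer pH 8.0 with 10 mM NaCl. Incubated at 30 °C with or without inhibitor at 50 μM (1:1 ratio); inhibitor blanks included. ThT fluorescence gave % inhibition. IC50 from concentrations giving 20–80% inhibition.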

[3] = Antioxidant activity assessed as inhibition rate constant for auto-oxidation of cumene initiated by AIMN in PhCl at 30 degC; type: functional
In short: (§3)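 Oxygen-uptake measurement in a two-channel differential pressure apparatus. Air-saturated cumene (3.6 M) in chlorobenzene (1:1 v/v) with AIBN 0.05 M as thermal initiator, equilibrated against a reference solution holding excess 2,2,5,7,8-pentamethyl-6-chromanol. Antioxidant injected once O2 consumption was constant. k_inh fitted from the uninhibited and inhibited O2-consumption slopes.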

[4] = target: T3, Protein-glutamine gamma-glutamyltransferase (Homo sapiens, UniProt P21980); test: Inhibition recombinant human TG2 using N-CbzGlu(gamma-p-nitrophenylester)Gly as substrate after 10 mins
T3 sequence (P21980 whole entry): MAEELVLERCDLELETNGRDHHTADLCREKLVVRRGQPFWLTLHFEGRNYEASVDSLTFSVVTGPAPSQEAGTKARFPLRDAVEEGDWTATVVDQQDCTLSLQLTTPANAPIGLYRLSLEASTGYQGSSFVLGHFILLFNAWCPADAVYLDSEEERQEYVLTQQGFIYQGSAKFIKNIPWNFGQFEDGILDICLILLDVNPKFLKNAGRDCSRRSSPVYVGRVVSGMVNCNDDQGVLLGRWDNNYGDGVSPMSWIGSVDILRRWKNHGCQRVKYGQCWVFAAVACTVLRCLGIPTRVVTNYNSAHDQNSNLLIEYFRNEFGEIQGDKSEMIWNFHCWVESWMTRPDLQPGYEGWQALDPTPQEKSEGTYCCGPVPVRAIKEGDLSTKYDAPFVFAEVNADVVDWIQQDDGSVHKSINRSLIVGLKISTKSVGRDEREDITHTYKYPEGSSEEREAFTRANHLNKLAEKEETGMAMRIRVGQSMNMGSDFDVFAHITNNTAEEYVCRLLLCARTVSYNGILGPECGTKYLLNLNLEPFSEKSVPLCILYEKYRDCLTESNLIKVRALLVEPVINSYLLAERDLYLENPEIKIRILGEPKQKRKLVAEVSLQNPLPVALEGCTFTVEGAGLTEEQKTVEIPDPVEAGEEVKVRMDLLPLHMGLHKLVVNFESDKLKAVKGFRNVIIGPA

[5] = Antioxidant activity assessed as inhibition of auto-oxidation of cumene initiated by AIMN in PhCl at 30 degC relative to ethyl ferulate; type: functional; settings: for inhibition: dose or concentration not given here; in short: as §3
[6] = Passive permeability of the compound at 100 uM after 6 hrs by PAMPA
[7] = target: T1, Glycogen synthase kinase-3 beta; test: Inhibition of GSK3beta (unknown origin) using GSM substrate after 30 mins by Kinase-Glo reagent based luminescence assay; in short: as §1
Target sequence in this assay (P49841 whole entry): as the sequence (P49841 whole entry, looked up) above

[8] = target: T2, Amyloid-beta precursor protein; test: Inhibition of self-induced amyloid beta (1 to 42) (unknown origin) aggregation by thioflavin T-based fluorometric assay; in short: as §2
[9] = target: T2, Amyloid-beta precursor protein; test: Inhibition of self-induced amyloid beta (1 to 42) (unknown origin) aggregation by thioflavin T-based fluorometric assay relative to control; settings: concentration not given here; in short: as §2
[10] = target: Luciferin 4-monooxygenase (Photinus pyralis) (UniProt P08659); test: Inhibition of firefly luciferase activity up to 3 mM after 30 mins by luminescence assay
Sequence of Luciferin 4-monooxygenase (Photinus pyralis) (P08659 whole entry): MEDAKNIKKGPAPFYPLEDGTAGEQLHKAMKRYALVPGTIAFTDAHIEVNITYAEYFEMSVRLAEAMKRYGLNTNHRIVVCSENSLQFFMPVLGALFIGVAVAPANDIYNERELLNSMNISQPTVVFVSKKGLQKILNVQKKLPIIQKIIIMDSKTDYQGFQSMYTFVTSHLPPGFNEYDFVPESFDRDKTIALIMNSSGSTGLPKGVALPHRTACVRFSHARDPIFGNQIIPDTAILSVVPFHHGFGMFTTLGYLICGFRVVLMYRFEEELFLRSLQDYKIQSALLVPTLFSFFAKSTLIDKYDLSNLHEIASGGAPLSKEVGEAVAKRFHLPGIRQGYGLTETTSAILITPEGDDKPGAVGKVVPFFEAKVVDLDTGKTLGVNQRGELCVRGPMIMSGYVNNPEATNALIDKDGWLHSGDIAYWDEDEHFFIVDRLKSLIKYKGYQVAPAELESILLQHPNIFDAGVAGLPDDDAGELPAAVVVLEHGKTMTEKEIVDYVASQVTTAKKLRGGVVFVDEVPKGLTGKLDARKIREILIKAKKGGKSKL
In short: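 Luciferase interference check: the Kinase-Glo luminescence read-out was run without GSK-3β, with compound up to 3 mM.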

[11] = Metal chelating activity assessed as compound-Cu2+ complex formation at 7.5 uM by UV-Visible differential spectroscopic method
In short: (§4)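 Stock solutions: 1 mM ligand and 1 mM CuCl2 in methanol, N2-purged. Fixed ligand (5–15 μM) titrated with CuCl2 up to 3 equivalents, deoxygenated, scanned 200–600 nm at room temperature in a 10 mm quartz cuvette against methanol. Ligand-only and metal-only spectra subtracted to give differential spectra, followed at 460 and 374 nm.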

[12] = Metal chelating activity assessed as compound-Cu2+ complex formation at 7.5 uM in presence of 0.5 to 2 equiv of Cu2+ by UV-Visible differential spectroscopic method; in short: as §4
[13] = Antioxidant activity assessed as inhibition of auto-oxidation of cumene initiated by AIMN in PhCl at 30 degC relative to caffeic acid; type: functional; in short: as §3
[14] = Pro-oxidant activity in water assessed as auto-oxidation initiated by Cu+/Cu2+ couple in presence of H2O2; type: toxicity; settings: buffer
Cortical neurone [15] = test: Neuroprotective activity against glutamate-induced oxidative stress in Sprague-Dawley rat primary cortical neurons assessed as reduction in cell death at 12.5 to 50 uM after 24 hrs by MTT assay; type: functional, cell-based; settings: prague-Dawley
In short: (§5)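 Immature E17 primary cortical neurons plated at 10^6 cells/ml. At DIV1, rinsed and given increasing compound concentrations, with or without 5 mM glutamate added at the same time. Viability by MTT after 24 h, across three neuronal preparations. Two-way ANOVA with Bonferroni post hoc test.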

Cortical neurone [16] = test: Cytotoxicity against Sprague-Dawley rat primary cortical neurons assessed as reduction in cell viability up to 50 uM after 24 hrs by MTT assay; type: cell-based; in short: as §5
[17] = Antioxidant activity in pH 7.4 phosphate buffer assessed as inhibition rate constant for auto-oxidation of THF initiated by AAPH at 30 degC

Compound | inhibition [1] | inhibition [2] | K [3] | IC50 [4] | IC50 [8] | also measured
O=C(/C=C/c1ccc(O)cc1)c1cccnc1 | 25.2% | 21.5% | 5.7 ×10³ /M/s | > 2000 µM |  | 
CCOc1cc(/C=C/C(=O)c2cccnc2)ccc1O | 39.5% | 18.8% | 6.1 ×10³ /M/s | 484 µM |  | inhibition [5]: 33%
O=c1c(O)c(-c2ccc(O)c(O)c2)oc2cc(O)cc(O)c12 |  |  | 5 ×10⁵ /M/s |  |  | 
O=C(/C=C/c1cccc(O)c1)c1cccnc1 | 43.5% | 5.8% | 1.5 ×10³ /M/s | 266 µM |  | Papp at 6 h, 100 µM [6]: 6.5 ×10⁻⁶ cm/s
COc1cc(/C=C/C(=O)c2cccnc2)ccc1O | 37.2% | 17.5% | 7.1 ×10³ /M/s | 688 µM |  | inhibition [5]: 54%; Papp at 6 h, 100 µM [6]: 9.9 ×10⁻⁶ cm/s
O=C(/C=C/c1ccc(O)c(O)c1)c1cccnc1 | 100% | 91.5% | 6.8 ×10⁵ /M/s | 1000 µM | 9 µM | IC50 [7]: 24.4 µM; inhibition [9]: 20 to 80%; inhibition [10]: inactive; Activity [11]: Active; Activity [12]: Active; fold change (FC) [5]: 150; fold change (FC) [13]: > 2; Activity [14]: Not Active; Activity (Cortical neurone [15]): Active; Activity (Cortical neurone [16]): Non-Toxic; Papp at 6 h, 100 µM [6]: 5.5 ×10⁻⁶ cm/s; K [17]: 3.2 ×10⁵ /M/s
COc1cc(/C=C/C(=O)O)ccc1O [FERULATE] |  |  |  |  | > 100 µM | 
CCOC(=O)/C=C/c1ccc(O)c(OC)c1 | 21.4% |  | 4.6 ×10³ /M/s |  |  | 
OCCc1ccc(O)c(O)c1 |  |  | 8 ×10⁵ /M/s |  |  | 
C=CCSC(=O)/C=C/c1ccc(O)c(O)c1 |  |  |  |  | 12.5 µM | 
O=C(O)/C=C/c1ccc(O)c(O)c1 |  |  | 2.9 ×10⁵ /M/s |  |  | 
O=C(O)/C=C/c1cccc(O)c1 |  |  |  |  | > 100 µM | 
